Source: ChEMBL document CHEMBL4814013, “Scaffold repurposing of fendiline: Identification of potent KRAS plasma membrane localization inhibitors” (Eur J Med Chem, 2021)
Calls of active or inactive are those of the source. The rule behind the calls is not given here.

Key:
[1] = Inhibition of ASM in dog MDCK cells co-expressing recombinant full length mGFP-tagged KRAS G12V mutant and mCherry-CAAX assessed as reduction in plasma membrane localization of KRAS mutant incubated for 48 hrs by confocal microscopic analysis; assay type: cell membranes, Canis lupus familiaris
How it was run: (§1)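 MDCK cells stably co-expressing mGFP-KRAS G12V or mGFP-LactC2 with mCherry-CAAX (HRAS 179–189 C181S/C184S) grown on coverslips in DMEM/10% FBS. Treated 48 h with 0.1% DMSO or graded drug, fixed in 4% paraformaldehyde, then quantitative confocal imaging. Mislocalization scored as the Manders fraction of mCherry-CAAX co-localizing with the GFP probe. IC50 and Emax from three independent experiments.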

MDCK [2] = assay: Cytotoxicity against dog MDCK cells at 30 uM; assay type: functional, cell-based; conditions: Canis lupus familiaris
MDCK [3] = assay: Inhibition of ASM in dog MDCK cells co-expressing recombinant full length mGFP-tagged KRAS G12V mutant and mCherry-CAAX assessed as reduction in plasma membrane localization of KRAS mutant incubated for 48 hrs by confocal microscopic analysis relative to control; assay type: cell membranes; conditions: Canis lupus familiaris; how it was run: as §1

SMILES: COc1ccc([C@@H](C)N(CC=C(c2ccccc2)c2ccccc2)C(=O)CN2CCN(C)CC2)cc1
- IC50 [1]: 7.1 µM
- Activity (MDCK [2]): Active
- Emax (MDCK [3]): 0.51

SMILES: C[C@H](c1cccc(Cl)c1)N(CC=C(c1ccccc1)c1ccccc1)CCN1CCN(C)CC1
- IC50 [1]: 11.2 µM
- Activity (MDCK [2]): Active
- Emax (MDCK [3]): 0.77

SMILES: COc1ccc([C@@H](C)N(CC=C(c2ccccc2)c2ccccc2)CCN2CCOCC2)cc1
- IC50 [1]: 4.4 µM
- Activity (MDCK [2]): inactive
- Emax (MDCK [3]): 0.86

SMILES: COc1ccc([C@@H](C)N(CC=C(c2ccccc2)c2ccccc2)CCCCN2CCN(C)CC2)cc1
- Activity (MDCK [2]): Active
- Emax (MDCK [3]): 0.81

SMILES: COc1ccc([C@@H](C)N(CC=C(c2ccccc2)c2ccccc2)CCN(C)C)cc1
- IC50 [1]: 11.2 µM
- Activity (MDCK [2]): Active
- Emax (MDCK [3]): 0.66

SMILES: CCN(CC)CCN(CC=C(c1ccccc1)c1ccccc1)[C@H](C)c1ccc(OC)cc1
- Activity (MDCK [2]): Active
- Emax (MDCK [3]): 0.89

SMILES: COc1ccc([C@@H](C)N(CC=C(c2ccccc2)c2ccccc2)CCN2CCCCC2)cc1
- IC50 [1]: 0.6 µM
- Activity (MDCK [2]): Active
- Emax (MDCK [3]): 0.83

SMILES: C[C@H](c1ccccc1)N(CC=C(c1ccccc1)c1ccccc1)CCN1CCN(C)CC1
- IC50 [1]: 0.6 µM
- Activity (MDCK [2]): Active
- Emax (MDCK [3]): 0.79

SMILES: COc1ccc([C@H](C)N(CC=C(c2ccccc2)c2ccccc2)CCN2CCN(C)CC2)cc1
- IC50 [1]: 1.2 µM
- Activity (MDCK [2]): Active
- Emax (MDCK [3]): 0.83

SMILES: COc1ccc([C@@H](C)N(CC=C(c2ccccc2)c2ccccc2)CCO)cc1
- IC50 [1]: 0.2 µM
- Activity (MDCK [2]): inactive
- Emax (MDCK [3]): 0.72

SMILES: COc1ccccc1[C@@H](C)N(CC=C(c1ccccc1)c1ccccc1)CCN1CCN(C)CC1
- IC50 [1]: 3.8 µM
- Activity (MDCK [2]): Active
- Emax (MDCK [3]): 0.86

SMILES: CCN(CC=C(c1ccccc1)c1ccccc1)[C@H](C)c1ccc(OC)cc1
- IC50 [1]: 10.6 µM
- Activity (MDCK [2]): inactive
- Emax (MDCK [3]): 0.84

SMILES: COc1ccc([C@@H](C)N(C/C=C/c2ccccc2)CCN2CCN(C)CC2)cc1
- IC50 [1]: 14.8 µM
- Activity (MDCK [2]): inactive
- Emax (MDCK [3]): 0.84
